According to publication PMC8583780 (ChemMedChem, 2020):
Entries after “also recorded” stand apart in the source; their conditions may differ.

Experiments:
[1] = human Phase 1, even at the highest doses; cited from earlier work
[2] = five Phase 1 study arms, including aged subjects; cited from earlier work
[3] = target: T1, human calpain-1 (Homo sapiens, UniProt P07384); assay: Calpain-1 inhibition assay; format: biochemical; settings: for Calpain-1 % Inhibition at 1 μM: 1 μM compound, three replicates, errors estimated <10%; for inhibition at 1 µM: read-out: Calpain-1 % Inhibition at 1 μM
T1 sequence (P07384 1-714): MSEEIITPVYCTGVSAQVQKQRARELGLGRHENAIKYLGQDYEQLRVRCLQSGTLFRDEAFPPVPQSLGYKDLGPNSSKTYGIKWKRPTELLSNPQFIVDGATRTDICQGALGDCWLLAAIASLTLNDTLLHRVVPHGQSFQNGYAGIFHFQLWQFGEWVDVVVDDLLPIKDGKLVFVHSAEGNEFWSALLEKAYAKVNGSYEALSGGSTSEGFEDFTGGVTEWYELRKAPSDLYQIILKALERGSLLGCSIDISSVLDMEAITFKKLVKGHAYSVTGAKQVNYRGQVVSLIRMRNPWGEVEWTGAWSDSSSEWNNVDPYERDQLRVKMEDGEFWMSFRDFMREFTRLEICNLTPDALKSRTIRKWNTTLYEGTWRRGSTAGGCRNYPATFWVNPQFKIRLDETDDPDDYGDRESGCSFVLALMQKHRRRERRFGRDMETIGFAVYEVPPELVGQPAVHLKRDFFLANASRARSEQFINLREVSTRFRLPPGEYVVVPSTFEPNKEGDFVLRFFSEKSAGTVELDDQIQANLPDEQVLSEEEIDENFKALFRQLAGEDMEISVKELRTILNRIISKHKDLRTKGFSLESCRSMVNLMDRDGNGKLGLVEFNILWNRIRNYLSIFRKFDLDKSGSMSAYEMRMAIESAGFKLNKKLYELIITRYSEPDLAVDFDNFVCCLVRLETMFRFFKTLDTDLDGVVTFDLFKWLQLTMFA
T1 sequence (P04632 1-268 partner): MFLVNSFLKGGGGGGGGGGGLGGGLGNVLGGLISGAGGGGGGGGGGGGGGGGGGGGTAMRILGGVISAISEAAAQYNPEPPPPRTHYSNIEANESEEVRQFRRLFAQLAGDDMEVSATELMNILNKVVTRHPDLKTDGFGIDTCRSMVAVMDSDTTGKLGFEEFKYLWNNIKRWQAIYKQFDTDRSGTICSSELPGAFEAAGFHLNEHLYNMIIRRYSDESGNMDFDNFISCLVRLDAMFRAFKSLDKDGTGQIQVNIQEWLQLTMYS

[4] = target: human cathepsin B (Homo sapiens, UniProt P07858); assay: Cathepsin B inhibition assay; format: biochemical; settings: for CatB % Inhibition at 1 μM: 1 μM compound, three replicates; for inhibition at 1 µM: read-out: CatB % Inhibition at 1 μM
[5] = target: T2, human cathepsin K (Homo sapiens, UniProt P43235); assay: Cathepsin K inhibition assay; format: biochemical; settings: for CatK % Inhibition at 1 μM: 1 μM compound, three replicates; for inhibition at 1 µM: read-out: CatK % Inhibition at 1 μM
T2 sequence (P43235 115-329): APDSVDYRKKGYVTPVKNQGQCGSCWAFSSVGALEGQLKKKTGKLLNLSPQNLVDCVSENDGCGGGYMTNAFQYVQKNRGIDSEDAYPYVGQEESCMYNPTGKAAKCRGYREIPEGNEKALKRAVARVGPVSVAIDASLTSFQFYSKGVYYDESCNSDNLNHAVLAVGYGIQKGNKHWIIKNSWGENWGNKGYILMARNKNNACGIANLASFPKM

[6] = target: T3, papain (Carica papaya, UniProt P00784); assay: Papain inhibition assay; format: biochemical; settings: for Papain % Inhibition at 1 μM: 1 μM compound, three replicates; for inhibition at 1 µM: read-out: Papain % Inhibition at 1 μM
T3 sequence (P00784 134-345): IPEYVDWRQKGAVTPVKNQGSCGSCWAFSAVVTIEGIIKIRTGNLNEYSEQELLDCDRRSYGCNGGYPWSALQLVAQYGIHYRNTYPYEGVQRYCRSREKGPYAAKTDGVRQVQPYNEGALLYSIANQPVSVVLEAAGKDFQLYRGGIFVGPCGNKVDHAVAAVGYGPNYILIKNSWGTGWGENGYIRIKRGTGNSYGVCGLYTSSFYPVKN

[7] = system: scopolamine-induced cognitive deficit in mice; assay: Step-through passive avoidance; format: in vivo; settings: scopolamine 1 mg/kg, drug 10 mg/kg i.p.
In short: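 Mice receive scopolamine 1 mg/kg in saline by i.p. injection 30 min before training, then test compound (10 mg/kg) or vehicle 20 min before training. During training, entry into the dark compartment delivers an electric shock. The read-out is the latency to enter the dark compartment.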

For `O=C(NC1CC1)C(=O)C(Cc1ccccc1)NC(=O)[C@H]1CCC(=O)N1Cc1ccccc1` (stereo partly shown) [ABT-957, alicapistat], the “Measured CSF concentrations” value [1] is given as 9 to 21 nM and the Treatment-associated adverse events [2] is given as “no treatment-associated adverse events were identified”.

For `CC(C)CCNC(=O)[C@H](CC(C)C)NC(=O)[C@H]1O[C@@H]1C(=O)O` [Compound E-64c], the “Calpain-1 % Inhibition at 1 μM” value [3] was 86.0%, the “CatB % Inhibition at 1 μM” value [4] was 99.3% and the “CatK % Inhibition at 1 μM” value [5] was 100%. For the same compound, the “Papain % Inhibition at 1 μM” value [6] was 97.6%.

In the case of `CCCNC(=O)[C@H]1O[C@@H]1C(=O)N[C@H](C(=O)N1CCC[C@H]1C(=O)O)[C@@H](C)CC` [CA-074], the “Calpain-1 % Inhibition at 1 μM” value [3] is reported as 4.72%, the “CatB % Inhibition at 1 μM” value [4] is reported as 100% and the “CatK % Inhibition at 1 μM” value [5] is reported as 70.5%. The “Papain % Inhibition at 1 μM” value [6] was 16.8%.

With `CCOC(=O)[C@H]1O[C@@H]1C(=O)N[C@@H](CC(C)C)C(=O)NCCC(C)C` [Compound E-64d] the “Memory restoration in STPA, in words” value [7] was “restore memory”.

`CC(C)(F)C[C@H](N[C@@H](c1ccc(-c2ccc(S(C)(=O)=O)cc2)cc1)C(F)(F)F)C(=O)NC1(C#N)CC1` [odanacatib] gave an inhibition at 1 µM [3] of 7.1%, an inhibition at 1 µM [4] of 57.2% and an inhibition at 1 µM [5] of 99.8%. It also gave an inhibition at 1 µM [6] of 14.7%.

For `CCC(NC(=O)[C@H](CC(C)C)NC(=O)OCc1ccccc1)C(=O)C(=O)NCCCN1CCOCC1` (stereo partly shown) [AK-295], the “Calpain-1 % Inhibition at 1 μM” value [3] was 100%, the “CatB % Inhibition at 1 μM” value [4] was 18.0% and the “Cathepsin K inhibition in words” value [5] was “potent inhibitor of cathepsin K”. The “CatK % Inhibition at 1 μM” value [5] was 100% and the “Papain % Inhibition at 1 μM” value [6] was 18.7%.

`O=C(NCc1ccc(F)cc1)C(=O)[C@H](Cc1ccccc1)NC(=O)[C@H]1CCC(=O)N1Cc1ccccc1` [Compound 1c, (R)-1-benzyl-N-((S)-4-((4-fluorobenzyl)amino)-3,4-dioxo-1-phenylbutan-2-yl)-5-oxopyrrolidine-2-carboxamide] gave an IC50 [3] of 78 ± 10 nM, an inhibition at 1 µM [3] of 98.1% and an inhibition at 1 µM [4] of 11.4%. The inhibition at 1 µM [5] was 13.5%, the inhibition at 1 µM [6] was 15.2% and the “Memory restoration in STPA, in words” value [7] was “restored cognitive function; also recorded: restored memory”.

For `O=C(NCc1ccc(F)cc1)C(=O)[C@@H](Cc1ccccc1)NC(=O)[C@H]1CCC(=O)N1Cc1ccccc1` [Compound 1g, (R)-1-benzyl-N-((R)-4-((4-fluorobenzyl)amino)-3,4-dioxo-1-phenylbutan-2-yl)-5-oxopyrrolidine-2-carboxamide], the “Calpain-1 potency in words” value [3] was “greatly reduced potency” and the inhibition at 1 µM [3] was 31.8%.
